High-throughput results deposited in PubChem by several laboratories.
An excerpt weighted towards active compounds, which were near 1.8% of everything screened.
HDAC3 inhib: inhibitors of human histone deacetylase 3; O15379; recombinant HDAC3, fluorogenic peptide/trypsin coupled, fluorescence; inhibition, % at 8.3 µM; actives 0.15% (n = 320,000); AID 2718; in the data active = inhibition above about 26%, passing the limit was not always enough
AI-2 QS modul: Vibrio harveyi AI-2 quorum sensing modulation. Vibrio harveyi JMH597 AI-2 luminescence/OD600 ratio, 9 h; stronger effect = lower value; strain lacks LuxN and CqsS sensors; 0 = neutral-control median. activity change, % at 7.5 µM. actives 0.4% (n = 300,000); in the data active = activity change below about -75%, passing the limit was not always enough;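 note: luminescence divided by OD600 gain over 9 h not by final OD600 alone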
LANA-H2A inh: blocks KSHV LANA binding to histone H2A/H2B. actives 0.6% (n = 320,000). inhibition, % (test concentration not listed). cell-free LANA-H2A/H2B peptide, fluorescence polarization; in the data active = inhibition mostly above about 10%, no sharp cut-off; inactive = mostly below about 6.7%
ATG4B inhibitor: ATG4B (human) cysteine protease inhibition; ATG4B cleavage of LC3-PLA2, NBD-HPC fluorescence, 1 h; inhibition, % at 8.33 µM; actives 0.51% (n = 340,000); AID 504462; in the data active = inhibition above about 40%
HKDC1 inhibitor: HKDC1 (human) hexokinase inhibition. recombinant HKDC1, G6PDH/diaphorase resazurin coupled fluorescence. inhibition, % at 20 µM. actives 0.16% (n = 340,000). AID 493160;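 active = inhibition above about 35% when tested at 20 µM, limit read from the data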;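 note: plate controls were DMSO wells with enzyme for no effect and DMSO wells lacking enzyme for full effect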
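Assay system – recombinant HKDC1 (HK5) hexokinase enzyme, produced in-house · Input – HKDC1 at 5 µg/mL · Reagent – glucose plus 1 mM ATP as hexokinase substrates · Timing – 90 min reaction incubation at room temperature, dark · Measured by – G6PDH/diaphorase-coupled fluorescence, 1 mM NADP, 100 µM resazurin, 525/613 nm · Benchmarks – DMSO-enzyme wells negative, buffer-substituted wells positive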
Bfl-1 A1 inh: inhibitors of the anti-apoptotic protein A1, read as caspase activation. MEF A1-2A-BIM cells, Caspase-Glo 3/7 luminescence, 3 h; percent of clofoctol response, vehicle zero. caspase activation, % (concentration not given with the values). actives 0.066% (n = 330,000). AID 2462;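 active = over half of replicate activation scores above 10%, or exactly half above 10 with the replicate mean above 10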
JMH597 growth: retest: inhibitors of Vibrio harveyi JMH597 growth; AID 2726; growth inhibition, % at 7.5 µM; actives 1% (n = 750); OD600 absorbance, 9 h; lacks LuxN and CqsS sensors; shares compounds with AI-2 QS modul;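 active = every replicate shows growth inhibition above 50%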
BB721 lum counter: retest counter-screen: luminescence loss in constitutive-on quorum sensing strain BB721. shares compounds with AI-2 QS modul. Vibrio harveyi BB721 luminescence, 9 h. actives 95% (n = 750). inhibition, % at 7.5 µM;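 active = inhibition above about 80% in every replicate, not just on average, limit read from the data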
BB721 growth rt: retest Vibrio harveyi BB721 growth inhibition. shares compounds with AI-2 QS modul. OD600 absorbance, 9 h. growth inhibition, % at 7.5 µM. actives 3% (n = 750);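 active = every replicate shows growth inhibition above 50%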
AI-2 QS JMH597: Vibrio harveyi AI-2 signaling luminescence modulation – JMH597 strain, confirmation; shares compounds with AI-2 QS modul; Vibrio harveyi JMH597 AI-2 quorum sensing luminescence, 9 h; luxN and CqsS knockout, AI-2 only; inhibition, % at 7.5 µM; actives 97% (n = 750); AID 2736;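 active = every replicate shows more than 75% inhibition of signal versus neutral control wells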
* marks the source's active call; other numbers are inactive results; ? = inconclusive; · = not tested or not shown.

SMILES | HDAC3 inhib | AI-2 QS modul | LANA-H2A inh | ATG4B inhibitor | HKDC1 inhibitor | Bfl-1 A1 inh | others
COc1cc(NC(=O)CN2C(=O)NC(c3ccccc3)(c3ccccc3)C2=O)cc(OC)c1 | 5 | -89* | 2 | -2 | -1 | 0 | JMH597 growth=36;BB721 lum counter=22;BB721 growth rt=14;AI-2 QS JMH597=44
COc1ccc(C2NN=C(c3c[nH]c4ccccc34)C2O)cc1 (stereo not given) | 2 | -37 | -2 | 8 | -2 | -1
O=C(Nc1ccc(Oc2cccc3ccccc23)cc1)c1ccco1 | 7 | -88* | 1 | 23 | 2 | 0 | JMH597 growth=32;BB721 lum counter=95*;BB721 growth rt=45;AI-2 QS JMH597=93*
Cc1ccc(C(=O)N[C@H](C(=O)OCc2cc(=O)oc3cc(C)ccc23)C(C)C)cc1 | -4 | 12 | 6 | -10 | -1 | 0
CCCCCCN1C=CC(=C/C=C(\C#N)C(=O)OCC)C=C1 | -3 | 20 | -11 | -4 | -4 | 0
Oc1ccc(Br)cc1CNc1cnc2ccccc2c1 | 1 | -97* | -2 | 2 | 10 | 0 | JMH597 growth=19;BB721 lum counter=99*;BB721 growth rt=6;AI-2 QS JMH597=100*
O=C(NCc1ccccn1)c1cccc(NS(=O)(=O)c2cccc(Cl)c2)c1 | -1 | 5 | 0 | -2 | 12 | 0
Cc1ccc(CNC(=O)/C=C/c2ccccc2Cl)cc1 | -7 | -93* | 5 | -2 | -5 | 0 | JMH597 growth=-4;BB721 lum counter=96*;BB721 growth rt=-3;AI-2 QS JMH597=97*
Cc1sc2nc(CSC(C)C(=O)NC3(C#N)CCCCC3)[nH]c(=O)c2c1C (stereo not given) | · | · | · | -9 | 7 | ·
CC(C)(C)c1n[nH]c(=S)n(/N=C/c2cccs2)c1=O | -2 | -77* | 2 | -1 | -7 | 0
O=C(/C=C/c1ccccc1Cl)Nc1ccccc1 | -2 | -48 | -6 | -1 | 3 | -7
Cc1ccc(S(=O)(=O)N[C@@H](C)C(=O)N2CCC(C(=O)N3CCC[C@H]3C(=O)O)CC2)cc1 | -3 | 14 | 7.6* | 1 | -6 | 0
CCOC(=O)c1ccc(S(=O)(=O)Nc2ccc3cn[nH]c3c2)cc1 | 2 | -90* | -1 | -12 | 5 | 0 | JMH597 growth=28;BB721 lum counter=95*;BB721 growth rt=28;AI-2 QS JMH597=97*
O=[N+]([O-])c1ccccc1CNC1CCCc2ccccc21 (stereo not given) | -6 | 27 | 3 | 6 | -3 | ?
COc1cc(C=c2c3ccccc3n3c2cc(-c2ccccc2)[n+]3C)cc(OC)c1OC | · | · | · | 2 | 27 | ·
COc1cccc(Oc2cn[nH]c2-c2ccc(O)cc2O)c1 | 1 | -84* | 0 | -15 | -7 | -1 | JMH597 growth=?;BB721 lum counter=98*;BB721 growth rt=?;AI-2 QS JMH597=99*
O=C(NCc1ccc(F)cc1)c1nc(-c2cccs2)no1 | 1 | -76* | 3 | -5 | 1 | 0
CC1(c2ccccc2)NC(=O)N(CC(=O)Nc2ccc3c(c2)OCO3)C1=O (stereo not given) | ? | -95* | 2 | -4 | -4 | 2 | JMH597 growth=-10;BB721 lum counter=96*;BB721 growth rt=-14;AI-2 QS JMH597=98*
O=C(CC1(CC2=NS(=O)(=O)c3ccccc3N2)CCCC1)NCCc1ccccc1 | 3 | 4 | -5 | -5 | -5 | 1
O=C(CSc1nc2nn(-c3ccccc3)c(=O)c-2c2n1CCCCC2)NCCc1ccccc1 | -1 | 31 | 3 | -5 | -9 | 1
CC(C)CC1(C)NC(=O)N(CC(=O)Nc2ccc3c(c2)CCC3)C1=O (stereo not given) | 7 | -85* | 1 | -1 | -3 | -1 | JMH597 growth=2;BB721 lum counter=90*;BB721 growth rt=-11;AI-2 QS JMH597=94*
CCCC1(c2ccccc2)NC(=O)N(CC(=O)Nc2cc(OC)cc(OC)c2)C1=O (stereo not given) | 6 | -81* | -7 | 6 | -4 | 0 | JMH597 growth=7;BB721 lum counter=?;BB721 growth rt=-5;AI-2 QS JMH597=85*
CCc1noc(C)c1C(=O)NNC(=O)COc1ccccc1C | -4 | · | -1 | -1 | -4 | 0
O=C(COC(=O)c1ccc(Cl)s1)c1cc2ccccc2o1 | 7 | -95* | -5 | 29 | 0 | 2 | JMH597 growth=21;BB721 lum counter=99*;BB721 growth rt=29;AI-2 QS JMH597=99*
COc1ccc(N=C2SCC(c3ccccc3)=NN2C)cc1 | 13 | -87* | -2 | -1 | -2 | 2 | JMH597 growth=51;BB721 lum counter=90*;BB721 growth rt=146;AI-2 QS JMH597=95*
SMILES | HDAC3 inhib | AI-2 QS modul | LANA-H2A inh | ATG4B inhibitor | HKDC1 inhibitor | Bfl-1 A1 inh | others
CCN1C(=O)C(NC(C)=O)c2cc(OC)ccc21 (stereo not given) | 4 | -10 | -5 | -7 | -9 | 0
O=C(/C=C/c1ccc(F)cc1)NCc1cccs1 | 6 | -90* | 2 | 1 | -7 | 0 | JMH597 growth=4;BB721 lum counter=95*;BB721 growth rt=12;AI-2 QS JMH597=96*
COc1ccc(-c2noc(CCC(=O)N3CCN(c4ccccc4C(F)(F)F)CC3)n2)cc1 | · | · | · | 12 | -4 | ·
O=C(NCc1ccccn1)c1ccc(OC2CCN(Cc3ccccc3)CC2)cc1 | 5 | -2 | -2 | -6 | -3 | 1
O=C(NCCc1ccco1)c1cc(COc2cccc(C(F)(F)F)c2)on1 | 5 | -84* | -6 | 6 | 5 | -1 | JMH597 growth=31;BB721 lum counter=82*;BB721 growth rt=-195;AI-2 QS JMH597=92*
Cc1ccc(C)c(S(=O)(=O)N2CCN(C(=O)CN3C(=O)NC(C)(C)C3=O)CC2)c1 | -1 | · | -4 | -5 | -8 | 0
CCn1cc(C(=O)OCC(=O)N2C(C)CCCC2C)c(=O)c2ccc(C)nc21 (stereo not given) | 1 | 20 | -3 | 7 | -5 | 1
CC(Sc1ncccn1)C(=O)NC1(C#N)CCCCC1 (stereo not given) | -2 | · | 18* | 2 | 4 | 1
CCN(CCn1cccn1)Cc1nc(-c2ccccc2)no1 | -7 | 5 | -5 | 2 | -2 | -1
Cc1ccc(OCc2cc(C(=O)N(C)Cc3cc(C4CC4)n[nH]3)no2)cc1C | 3 | -81* | 1 | -12 | -2 | 0 | JMH597 growth=25;BB721 lum counter=85*;BB721 growth rt=36;AI-2 QS JMH597=90*
Cc1ccc(CNC(=O)Nc2ccccc2)cc1 | -3 | -91* | 2 | 5 | 8 | -8 | JMH597 growth=-6;BB721 lum counter=97*;BB721 growth rt=4;AI-2 QS JMH597=97*
Cc1ccc(/C=C/C(=O)c2ccc(O)cc2)cc1 | 7 | -94* | -5 | -6 | 3 | -2 | JMH597 growth=-7;BB721 lum counter=97*;BB721 growth rt=-22;AI-2 QS JMH597=98*
O=C(O)C1Cc2[nH]cnc2C(c2ccc(F)cc2)N1 (stereo not given) | -4 | 4 | -2 | -1 | 4 | 0
O=C(Nc1ccc(Nc2ccccc2)cc1)c1ccccc1 | 2 | -91* | 1 | -3 | 3 | -2 | JMH597 growth=38;BB721 lum counter=95*;BB721 growth rt=12;AI-2 QS JMH597=96*
CC(=O)Nc1ccc(NCc2ccc(C)s2)cc1 | -1 | 9 | -3 | 1 | -4 | 0
COc1ccc(NC(=O)CSCC(=O)N(C)CC(=O)Nc2ccc(Cl)c(C(F)(F)F)c2)cc1 | 14 | -80* | 2 | -11 | -2 | -1 | JMH597 growth=24;BB721 lum counter=89*;BB721 growth rt=-18;AI-2 QS JMH597=91*
CC(C)(C)NC(=S)N/N=C/c1cccnc1 | 6 | 22 | -2 | 0 | 1 | 0
O=C(O)c1ccc(NS(=O)(=O)c2ccc3c(c2)OCCCO3)cc1 | 4 | 33 | 2 | -10 | -4 | 1
